Measured values as given in ChEMBL document CHEMBL2021781, “Dual targeting of histone deacetylase and topoisomerase II with novel bifunctional inhibitors” (J Med Chem, 2012).
Calls of active or inactive are those of the source. The rule behind the calls is not given here.

Columns and labels:
[1] = biological target: T1, Histone deacetylase (Homo sapiens) (UniProt Q13547+O15379+Q9UBN7+Q92769+Q9UQL6+Q8WUI4+Q9BY41+Q96DB2+P56524+Q9UKV0+Q969S8); details: DU-145, 0.5 to 1 uM
[2] = biological target: DNA topoisomerase 2-alpha (Homo sapiens) (UniProt P11388); assay: Inhibition of topoisomerase 2 in human DU145 cells assessed as stabilization of enzyme-DNA cleavage complex at 130 nM after 30 mins by immunoblot analysis relative to control; format: cell-based; details: DU-145
Outline: (§1)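 DU-145 cells dosed 30 min or 72 h; controls given 0.1% DMSO. 72 h samples equalized to the 30 min cell count before lysis in 1% sarkosyl. Lysates spun on a CsCl gradient at 31,000 RPM, room temperature, 12 h. Fractions holding Topo II–DNA complexes found by A260, slot-blotted onto nitrocellulose, and immunoblotted for Topo II.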

[3] = biological target: DNA topoisomerase 2-alpha (Homo sapiens) (UniProt P11388); assay: Inhibition of topoisomerase 2 in human DU145 cells assessed as stabilization of enzyme-DNA cleavage complex at 130 nM after 72 hrs by immunoblot analysis; format: cell-based; details: DU-145
Outline: as §1

[4] = Drug uptake in human DU145 cell cytosol at 1 uM after 4 hrs by confocal microscopic analysis; format: ADME, cell-based, DU-145
Outline: (§2)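 Cells plated on glass coverslips 24 h ahead, then given fresh media with compound at 1 μM for 4 h. After a PBS wash, coverslips were mounted and intracellular distribution imaged by confocal microscopy, excitation 488 nm. Done in DU-145 cells, with A549 lung tumor cells also examined.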

[5] = biological target: T1, Histone deacetylase (Homo sapiens); assay: Inhibition of HDAC in human DU145 cells assessed as upregulation of p21 expression at IC50 concentration after 4 hrs by Western blot analysis relative to control; format: cell-based; details: DU-145
Outline: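 Lysed in RIPA with protease inhibitors, cleared 14,000 RPM at 4°C. Immunoblotted, probing acetylated versus total tubulin; p21 also checked. Near-infrared detection at 700/800 nm.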

[6] = biological target: T2, Protein deacetylase HDAC6 (Homo sapiens) (UniProt Q9UBN7); assay: Inhibition of HDAC6-mediated tubulin acetylation in human DU145 cells at 130 nM after 4 hrs by Western blot analysis; format: cell-based; details: DU-145
T2 sequence (whole entry): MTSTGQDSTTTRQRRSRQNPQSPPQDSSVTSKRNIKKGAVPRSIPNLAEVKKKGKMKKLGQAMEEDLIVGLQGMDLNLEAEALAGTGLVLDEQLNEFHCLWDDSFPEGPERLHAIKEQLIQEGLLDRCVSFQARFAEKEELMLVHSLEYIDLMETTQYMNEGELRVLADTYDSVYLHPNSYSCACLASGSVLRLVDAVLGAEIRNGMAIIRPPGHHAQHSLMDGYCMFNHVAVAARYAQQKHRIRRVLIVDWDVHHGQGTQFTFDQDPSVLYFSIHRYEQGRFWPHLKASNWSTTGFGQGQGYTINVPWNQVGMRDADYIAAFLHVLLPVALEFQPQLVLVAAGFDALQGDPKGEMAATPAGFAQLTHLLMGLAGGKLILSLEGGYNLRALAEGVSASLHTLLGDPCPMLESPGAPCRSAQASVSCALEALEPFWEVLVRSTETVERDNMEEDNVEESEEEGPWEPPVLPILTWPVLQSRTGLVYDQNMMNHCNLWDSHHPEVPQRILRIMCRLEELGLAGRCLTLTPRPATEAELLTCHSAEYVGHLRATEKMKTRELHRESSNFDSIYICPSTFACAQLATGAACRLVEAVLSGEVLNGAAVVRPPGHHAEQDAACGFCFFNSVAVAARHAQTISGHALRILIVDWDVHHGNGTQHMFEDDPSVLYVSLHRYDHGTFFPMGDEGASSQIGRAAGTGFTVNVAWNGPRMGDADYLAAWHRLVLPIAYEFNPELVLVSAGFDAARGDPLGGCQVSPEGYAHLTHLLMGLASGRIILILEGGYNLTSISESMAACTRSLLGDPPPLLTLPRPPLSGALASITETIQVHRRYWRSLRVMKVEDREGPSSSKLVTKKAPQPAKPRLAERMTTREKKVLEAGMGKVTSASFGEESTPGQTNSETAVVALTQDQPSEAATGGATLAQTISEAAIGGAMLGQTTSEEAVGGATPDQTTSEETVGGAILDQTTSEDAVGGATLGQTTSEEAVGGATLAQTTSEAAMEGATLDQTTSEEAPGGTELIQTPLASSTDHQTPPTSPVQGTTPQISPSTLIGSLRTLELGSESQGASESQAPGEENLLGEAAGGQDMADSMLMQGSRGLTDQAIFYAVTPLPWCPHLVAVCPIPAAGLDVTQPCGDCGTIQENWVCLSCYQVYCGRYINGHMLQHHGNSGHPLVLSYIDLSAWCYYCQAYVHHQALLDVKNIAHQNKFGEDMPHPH
Outline: (§3)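 DU-145 cells passaged 24 h before dosing, then treated 4 h, with no more than 0.1% DMSO including controls. Lysis in RIPA buffer with protease inhibitors, protein quantified against a BSA standard, SDS-PAGE and transfer. Blots probed with rabbit anti-tubulin and mouse anti-acetyl tubulin, read by near-infrared imaging at 700/800 nm.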

[7] = Drug uptake in human A549 cell cytosol at 1 uM after 4 hrs by confocal microscopic analysis; format: ADME, cell-based
Outline: as §2

[8] = biological target: T2, Protein deacetylase HDAC6 (Homo sapiens); assay: Inhibition of HDAC6-mediated tubulin acetylation in human DU145 cells at 90 nM after 4 hrs by Western blot analysis; format: cell-based; details: DU-145
Outline: as §3

Histone deacetylase 1 = Histone deacetylase 1 (Homo sapiens, UniProt Q13547); assay: Inhibition of HDAC1 in human HeLa cell nuclear extract using Fluor de Lys as substrate after 15 mins by fluorometric analysis
Sequence of Histone deacetylase 1 (Q13547 whole entry): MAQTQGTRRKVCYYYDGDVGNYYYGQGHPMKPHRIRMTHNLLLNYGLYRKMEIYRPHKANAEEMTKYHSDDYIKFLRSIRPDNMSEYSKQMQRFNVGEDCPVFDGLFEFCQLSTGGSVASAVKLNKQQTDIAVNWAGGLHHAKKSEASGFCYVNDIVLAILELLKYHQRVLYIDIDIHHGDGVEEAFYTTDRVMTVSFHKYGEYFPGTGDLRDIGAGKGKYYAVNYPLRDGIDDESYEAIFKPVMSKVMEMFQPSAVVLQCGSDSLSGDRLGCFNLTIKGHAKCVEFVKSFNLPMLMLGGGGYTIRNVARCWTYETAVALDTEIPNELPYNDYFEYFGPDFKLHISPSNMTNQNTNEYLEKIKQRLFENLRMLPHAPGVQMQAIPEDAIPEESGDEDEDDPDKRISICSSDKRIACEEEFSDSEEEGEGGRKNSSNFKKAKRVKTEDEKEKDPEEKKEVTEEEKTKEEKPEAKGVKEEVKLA

Sequence of DNA topoisomerase 2-alpha (Homo sapiens) (P11388 whole entry): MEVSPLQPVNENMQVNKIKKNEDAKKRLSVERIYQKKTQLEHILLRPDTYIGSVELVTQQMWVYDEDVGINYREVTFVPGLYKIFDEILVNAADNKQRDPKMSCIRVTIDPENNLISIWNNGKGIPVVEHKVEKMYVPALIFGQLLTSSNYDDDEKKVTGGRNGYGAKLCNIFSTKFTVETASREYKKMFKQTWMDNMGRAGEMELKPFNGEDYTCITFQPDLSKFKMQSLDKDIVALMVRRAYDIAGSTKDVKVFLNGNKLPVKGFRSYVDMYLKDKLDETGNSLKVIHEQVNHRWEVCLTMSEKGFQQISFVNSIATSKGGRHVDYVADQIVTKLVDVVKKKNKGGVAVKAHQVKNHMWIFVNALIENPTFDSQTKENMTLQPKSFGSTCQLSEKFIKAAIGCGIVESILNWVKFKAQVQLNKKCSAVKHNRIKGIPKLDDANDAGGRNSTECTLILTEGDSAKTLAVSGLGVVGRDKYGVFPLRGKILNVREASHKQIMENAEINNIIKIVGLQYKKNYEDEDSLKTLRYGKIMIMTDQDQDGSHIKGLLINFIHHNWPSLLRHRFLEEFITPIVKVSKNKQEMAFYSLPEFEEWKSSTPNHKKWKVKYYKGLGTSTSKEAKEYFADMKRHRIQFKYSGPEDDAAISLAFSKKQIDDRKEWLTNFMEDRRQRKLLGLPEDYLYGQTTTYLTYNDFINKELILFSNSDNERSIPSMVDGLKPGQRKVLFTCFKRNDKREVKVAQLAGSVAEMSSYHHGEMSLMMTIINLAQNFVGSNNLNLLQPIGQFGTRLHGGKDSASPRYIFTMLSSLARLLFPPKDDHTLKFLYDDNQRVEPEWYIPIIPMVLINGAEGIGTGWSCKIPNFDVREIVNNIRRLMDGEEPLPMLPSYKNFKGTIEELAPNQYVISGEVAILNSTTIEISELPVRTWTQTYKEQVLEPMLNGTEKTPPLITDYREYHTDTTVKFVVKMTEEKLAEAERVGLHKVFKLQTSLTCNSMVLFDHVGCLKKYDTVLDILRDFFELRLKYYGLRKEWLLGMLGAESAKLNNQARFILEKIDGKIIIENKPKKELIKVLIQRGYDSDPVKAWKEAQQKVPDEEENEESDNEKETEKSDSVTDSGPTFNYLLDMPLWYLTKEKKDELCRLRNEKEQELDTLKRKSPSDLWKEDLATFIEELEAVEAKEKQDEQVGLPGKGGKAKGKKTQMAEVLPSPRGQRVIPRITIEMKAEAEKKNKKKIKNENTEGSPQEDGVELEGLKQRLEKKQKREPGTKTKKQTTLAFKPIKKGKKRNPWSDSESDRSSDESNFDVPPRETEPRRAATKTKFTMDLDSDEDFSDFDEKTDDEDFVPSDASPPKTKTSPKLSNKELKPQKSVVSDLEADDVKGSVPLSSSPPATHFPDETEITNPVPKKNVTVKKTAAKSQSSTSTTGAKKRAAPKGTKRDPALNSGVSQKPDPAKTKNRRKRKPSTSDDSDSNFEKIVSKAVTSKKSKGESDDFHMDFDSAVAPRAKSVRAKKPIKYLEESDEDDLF

With `COc1cccc2c1C(=O)c1c(O)c3c(c(O)c1C2=O)C[C@@](O)(C(C)=O)C[C@@H]3O[C@H]1C[C@H](NCc2ccc(NC(=O)CCCCCCC(=O)NO)cc2)[C@H](O)[C@H](C)O1` the inhibition [1] was “inactive”, the inhibition [2] was “inactive” and the inhibition [3] was “Active”. The Drug uptake [4] was “Active”, the Activity [5] was “inactive” and the inhibition [6] was “Active”. The Drug uptake [7] was “Active”, the inhibition [8] was “Active” and the IC50 (Histone deacetylase 1) was 0.047 µM.
